Laboratory results published in ChEMBL document CHEMBL1155213, “Solvent free synthesis of 1,5-disubstituted tetrazoles derived from Baylis Hillman acetates as potential TNF-alpha inhibitors” (2009).

Key:
Blood [1] = test: Inhibition of LPS-induced TNFalpha production in human whole blood at 10 uM treated 1 hr before LPS challenge measured after 5 hrs by ELISA; assay type: functional
Method in brief: (§1)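 Whole blood aliquots preincubated 1 h at 37 °C with test compound (10 or 100 μM solution) or DMSO vehicle, then stimulated with LPS in PBS (final 1 ng/ml). Incubated a further 5 h at 37 °C, stopped on ice 10 min. Plasma separated by centrifugation (3000 rpm, 10 min, 4 °C), stored at −70 °C. Plasma TNF-α quantified by ELISA.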

Blood [2] = test: Inhibition of LPS-induced TNFalpha production in human whole blood at 100 uM treated 1 hr before LPS challenge measured after 5 hrs by ELISA; assay type: functional; method in brief: as §1

SMILES	inhibition at 10 µM (Blood [1]) [%]	inhibition at 100 µM (Blood [2]) [%]
COC(=O)/C(=C/c1ccc(OC)cc1)Cn1nnnc1-c1ccncc1	8.6	12.9
COC(=O)/C(=C/c1ccccc1)Cn1nnnc1-c1ccccc1	14.6	35.1
COC(=O)/C(=C/c1ccccc1)Cn1nnnc1-c1ccncc1	18.2	67
COC(=O)/C(=C/c1ccc(OC)cc1)Cn1nnnc1-c1cccnc1	5.4	30.2
COC(=O)/C(=C/c1ccc(OC)cc1)Cn1nnnc1-c1ccccc1	22.2	46.3
